# Activity calls are given as the source filed them. No cut-off for these calls is given here.
# Key:
# MDA-MB-231 [1] = experiment: Cytotoxicity against human MDA-MB-231 cells after 48 hrs by MTT assay; assay type: functional, cell-based; settings: MDA-MB-231, 48 h
# Method in brief: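 MDA-MB-231 cells exposed to a range of compound concentrations for 48 h, then viability read by MTT. IC50 (50% cell death) obtained by non-linear regression to a sigmoidal dose-response function; mean ± SD of three independent experiments.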
# MDA-MB-231 [2] = experiment: Induction of cell cycle arrest in human MDA-MB-231 cells assessed as accumulation at G2/M phase at 8 uM after 48 hrs by propidium iodide staining based flow cytometry; assay type: functional
# Method in brief: (§1)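 After 48 h of compound exposure, MDA-MB-231 cells were fixed, stained with propidium iodide and analysed by flow cytometry, with at least 3000 cells per population. Phase fractions (<G1, G1, S, G2/M, >G2) were compared with DMSO vehicle controls. Values are mean ± SD of 4 independent cell samples.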
# MDA-MB-231 [3] = experiment: Induction of cell cycle arrest in human MDA-MB-231 cells assessed as accumulation at G1 phase at 8 uM after 48 hrs by propidium iodide staining based flow cytometry; assay type: functional; method in brief: as §1
# MDA-MB-231 [4] = experiment: Induction of cell cycle arrest in human MDA-MB-231 cells assessed as < G1 DNA content at 8 uM after 48 hrs by propidium iodide staining based flow cytometry; assay type: functional; method in brief: as §1
# MDA-MB-231 [5] = experiment: Induction of cell cycle arrest in human MDA-MB-231 cells assessed as accumulation at S phase at 8 uM after 48 hrs by propidium iodide staining based flow cytometry; assay type: functional; method in brief: as §1
# MDA-MB-231 [6] = experiment: Induction of cell cycle arrest in human MDA-MB-231 cells assessed as >G2 DNA content at 8 uM after 48 hrs by propidium iodide staining based flow cytometry; assay type: functional; method in brief: as §1
# MDA-MB-231 [7] = experiment: Induction of cell cycle arrest in human MDA-MB-231 cells assessed as reduction in accumulation at S phase at 15 uM after 48 hrs by propidium iodide staining based flow cytometry; assay type: functional; method in brief: as §1
# MDA-MB-231 [8] = experiment: Induction of cell cycle arrest in human MDA-MB-231 cells assessed as accumulation at G2/M phase at 15 uM after 48 hrs by propidium iodide staining based flow cytometry; assay type: functional; method in brief: as §1
# MDA-MB-231 [9] = experiment: Induction of cell cycle arrest in human MDA-MB-231 cells assessed as >G2 DNA content at 15 uM after 48 hrs by propidium iodide staining based flow cytometry; assay type: functional; method in brief: as §1
# MDA-MB-231 [10] = experiment: Induction of cell cycle arrest in human MDA-MB-231 cells assessed as reduction in accumulation at G1 phase at 15 uM after 48 hrs by propidium iodide staining based flow cytometry; assay type: functional; method in brief: as §1
# MDA-MB-231 [11] = experiment: Induction of cell cycle arrest in human MDA-MB-231 cells assessed as < G1 DNA content at 15 uM after 48 hrs by propidium iodide staining based flow cytometry; assay type: functional; method in brief: as §1
Structure (SMILES),IC50 (MDA-MB-231 [1]) [µM],Activity (MDA-MB-231 [2]),Activity (MDA-MB-231 [3]),Activity (MDA-MB-231 [4]),Activity (MDA-MB-231 [5]),Activity (MDA-MB-231 [6]),Activity (MDA-MB-231 [7]),Activity (MDA-MB-231 [8]) [%],Activity (MDA-MB-231 [9]),Activity (MDA-MB-231 [10]),Activity (MDA-MB-231 [11])
Clc1nc(Cl)c2scc(Br)c2n1,5.9,inactive,inactive,inactive,inactive,inactive,,,,,
Clc1nc(Cl)c2sccc2n1,9,,,,,,Active,>70,inactive,Active,inactive
